High-throughput results from PubChem.
The sample as a whole holds a higher share of hits than the screen did.
bCat KO growth = beta-catenin-lacking colon tumor cell growth suppression; HCT116 beta-catenin knockout viability, CellTiter-Glo, 60 h; hits give low values; viability, % at 10 µM; 140,000 tested, 1.5% active; AID 818;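 active = viability at or under a set limit, the compound median less 4 SD, cut at about 6% in these data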
Fibroblast inh = blocks proliferation of human lung fibroblasts | 85,000 tested, 1.1% active | viability, % at 10 µM | LL 47 human lung fibroblast viability, ATP luminescence; hits give low values | AID 719;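 active = viability at or below 50% in the single dose screen; inactive = viability above 50%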;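 also: compound exposure lasted 72 h before the ATP readout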
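Test system: LL 47 human lung fibroblasts / Quantity: 1,150 cells in each well / Medium: IMEM growth medium with 15% fetal bovine serum / Incubation: 72 h compound exposure at 37 °C after overnight plating / Detection: CellTiter-Glo luminescence measuring cellular ATP / Read-out: % viability versus median cells-only luminescence / Benchmarks: cell-only wells, no compound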
HUVEC prolif 384 = blocks proliferation of human endothelial cells. 86,000 tested, 1.1% active. viability, % at 10 µM (by protocol). HUVEC proliferation, CellTiter-Glo luminescence, 72 h; hits give low values;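 active = viability at or below 30%; inactive = viability above 30%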
PTEN del growth = growth suppressors of cells with PTEN tumor suppressor deletion; 140,000 tested, 1.2% active; viability, % at 10 µM; HCT116 PTEN-null viability, CellTiter-Glo, 60 h; hits give low values; AID 827;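 active = viability at or below a set limit, 4 SD under the median of all tested compounds, cut at about 3.7% in these data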;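 also: PTEN knockout HCT116 line with beta catenin targeted HCT116 as companion control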
H69AR inhibit = blocks growth of human H69AR lung tumor cells; H69AR lung tumor viability, ATP luminescence, 72 h; hits give low values; viability, % at 10 µM; 85,000 tested, 6% active; AID 598;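 active = viability at or below 40%; inactive = viability above 40%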;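 also: multidrug resistant small cell line overexpressing MRP-1 efflux transporter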
Of the large screens only hits and unclear results are named; the others gave an inactive call.

Cc1ccc(C2C(/C=C3/SC(=S)NC3=O)=C(c3cccs3)Oc3ccccc32)cc1 (stereo not drawn)	H69AR inhibit 14
Cc1ccc2nc(C3CCN(S(=O)(=O)c4ccc5ccccc5c4)CC3)[nH]c2c1	H69AR inhibit 8.0
CCCCCn1c2nc3ccccc3nc2c2c(=O)n(CC3CCCO3)c(C)nc21 (stereo not drawn)	none (no result: bCat KO growth, PTEN del growth)
Cc1nnc(NC(=O)c2c(-c3ccccc3)noc2C)s1	none
COc1ccc(CCN2C(=O)C3C4CC(C5C(C(=O)N/N=C\c6ccc(Cl)cc6)=NOC45)C3C2=O)cc1OC (stereo not drawn)	none
CCn1c(=N)n(CC(=O)C23CC4CC(CC(C4)C2)C3)c2ccccc21	HUVEC prolif 384 3.4, H69AR inhibit 29
CCOC(=O)c1ccccc1NS(=O)(=O)c1ccc(OCC)cc1	H69AR inhibit 13
O=C(Nc1ccc(F)cc1)Nc1cc(OCC(F)(F)F)cc(OCC(F)(F)F)c1	bCat KO growth 5.5, PTEN del growth 3.7 (no result: Fibroblast inh, HUVEC prolif 384, H69AR inhibit)
N#CCCn1nnc2ccccc21	bCat KO growth 6.0
Cc1cccc(N2CCN(C(=O)C3CCCN(S(=O)(=O)c4cccc5cccnc45)C3)CC2)c1C (stereo not drawn)	none (no result: bCat KO growth, PTEN del growth)
CC(C)NC(=O)CSCc1c(F)cccc1Cl	none
CCOC(=O)Cn1nnnc1C(CC)N(Cc1cccs1)Cc1cc2cc(C)ccc2[nH]c1=O (stereo not drawn)	none
Cc1nn(C)c(C)c1NC(=O)CSc1nc(C2CC2)nc2c1cnn2-c1ccccc1	bCat KO growth 1.3, Fibroblast inh 43, PTEN del growth 1.2
O=C(Nc1ccc(Cl)c(Cl)c1)Nc1ccc(N2CCCC2)c(S(=O)(=O)Nc2ccccc2Cl)c1	bCat KO growth 1.6, PTEN del growth 1.4 (no result: Fibroblast inh, HUVEC prolif 384, H69AR inhibit)
COc1ccc(-c2nnn(CC(=O)NCCc3c[nH]c4ccccc34)n2)cc1OC	none (no result: Fibroblast inh, HUVEC prolif 384, H69AR inhibit)
Cn1cc(C(=O)c2ccc(Cl)cc2Cl)cc1C(=O)N/N=C(\N)COc1ccccc1	H69AR inhibit 33
CCOc1cccc(C(=O)Nc2ccc3oc(Cc4ccc(Cl)cc4)nc3c2)c1	H69AR inhibit 24
O=C(NCC(c1cccs1)N1CCOCC1)c1ccc(Cl)c([N+](=O)[O-])c1 (stereo not drawn)	none (no result: Fibroblast inh, HUVEC prolif 384, H69AR inhibit)
C#CC[N+](C)(C)CCCCCCCCCC	none (no result: Fibroblast inh, HUVEC prolif 384, H69AR inhibit)
CCOc1ccc2nc(NC(=O)CSc3nc4cccnc4n3C)sc2c1	H69AR inhibit 26.5
Cc1cccc(NC2=C/C(=N/S(=O)(=O)c3cccs3)c3ccccc3C2=O)c1	none (no result: Fibroblast inh, HUVEC prolif 384, H69AR inhibit)
Cc1sc(NC(=O)c2ccc(OCC(C)C)cc2)c(C(N)=O)c1-c1ccc(Cl)cc1Cl	none (no result: Fibroblast inh, HUVEC prolif 384, H69AR inhibit)
CC(C)Oc1ccc(Cc2c(O)nc(NCCCN(C)C)[nH]c2=O)cc1	none
CC1(C)CC(NC(=O)c2coc(=O)c(Br)c2)CC(C)(C)N1	Fibroblast inh 34, H69AR inhibit 0.7
CCNCCOC(c1ccccc1)c1ccccc1	none
Cn1cc(C(=O)c2ccc(Cl)cc2Cl)cc1C(=O)N/N=C(\N)COc1ccc(F)cc1	H69AR inhibit 25
COc1cc(C(=O)OCC(=O)c2cc(C)n(C)c2C)cc(OC)c1OC	H69AR inhibit 24.1
CCOC(=O)C1=C(O)/C(=C/c2cc(OC)c(OC)c(OC)c2)SC1=Nc1ccc(OC)cc1	none (no result: Fibroblast inh, HUVEC prolif 384, H69AR inhibit)
CC(=O)C(Sc1ncnc2c1nnn2-c1ccc(F)cc1)C(=O)N(C)C (stereo not drawn)	H69AR inhibit 11.6
COc1cccc(OCC(=O)Nc2c(C(=O)Nc3ccc(OC)cc3OC)oc3ccccc23)c1	H69AR inhibit 21 (no result: bCat KO growth, PTEN del growth)
Cc1nc(NC(=O)c2ccccc2)sc1-c1csc(Nc2ccc(Cl)cc2)n1	none (no result: Fibroblast inh, HUVEC prolif 384, H69AR inhibit)
COCCCN(C(C)=O)c1nc(-c2ccc(OC)cc2)cs1	H69AR inhibit 15
CCN1CCc2c(C#N)c(N3CCOCC3)nc(NCc3ccccc3)c2C1	none
O=C(Cc1cccc2ccccc12)N/N=C/c1ccc(OC(=O)/C=C/c2ccco2)cc1	H69AR inhibit 24.1
CCOC(=O)c1c(NC(=O)c2csc(C)c2)sc(C(C)=O)c1C	none (no result: bCat KO growth, PTEN del growth)
O=C(NCc1cccnc1)/C(=C\c1ccc(-c2ccc(Cl)c(Cl)c2)o1)S(=O)(=O)c1ccccc1	bCat KO growth 1.8, PTEN del growth 1.5 (no result: Fibroblast inh, HUVEC prolif 384, H69AR inhibit)
COc1ccc(OC)c2sc(NC(=O)CCS(=O)(=O)c3ccccc3)nc12	Fibroblast inh 36, H69AR inhibit 2.4 (no result: bCat KO growth, PTEN del growth)
Cc1ccc(S(=O)(=O)c2cc3c(=O)n4cccc(C)c4nc3n(CC3CCCO3)c2=N)cc1 (stereo not drawn)	H69AR inhibit 40 (no result: bCat KO growth, PTEN del growth)
COc1ccc2[nH]c3c(N4CCN(Cc5ccc6c(c5)OCO6)CC4)ncnc3c2c1	none
O=c1[nH]c(NC2CCCCC2)c([N+](=O)[O-])c(=O)[nH]1	none (no result: Fibroblast inh, HUVEC prolif 384, H69AR inhibit)
O=c1c2c3nc4ccccc4nc3n(-c3cccc(F)c3)c2ncn1Cc1ccc2c(c1)OCO2	H69AR inhibit 18 (no result: bCat KO growth, PTEN del growth)
O=C(CSc1nnc(CNC(=O)c2cccs2)o1)NC1CCCCC1	none
N#CC(=C1CCCC1)c1nc(-c2ccccc2O)cs1	H69AR inhibit 29
COC(=O)c1ccc(Oc2coc3cc(OCc4ccc([N+](=O)[O-])cc4)ccc3c2=O)cc1	none (no result: Fibroblast inh, HUVEC prolif 384, H69AR inhibit)
O=C(c1ccc(Br)o1)N(Cc1ccccc1)c1ccccn1	none
Cc1ccc(OCc2cn3cccnc3n2)cc1	none (no result: Fibroblast inh, HUVEC prolif 384, H69AR inhibit)
COc1cccc(/C=N/NC(=O)c2ccc([N+](=O)[O-])cc2Cl)c1O	bCat KO growth 5.6 (no result: Fibroblast inh, HUVEC prolif 384, H69AR inhibit)
CCOc1cc(/C=C(\C#N)C(=O)NCC2CCCO2)ccc1O (stereo not drawn)	none (no result: Fibroblast inh, HUVEC prolif 384, H69AR inhibit)
COc1cc(C2Nc3ccc4ncccc4c3C3=C2C(=O)CCC3)cc(OC)c1O (stereo not drawn)	H69AR inhibit 27
CCOCCCn1c(=N)c(C(=O)NCc2ccc3c(c2)OCO3)cc2c(=O)n3cccc(C)c3nc21	bCat KO growth 2.8
CCC(c1nnnn1C1CCCC1)N(Cc1cccs1)Cc1cc2cc(C)ccc2[nH]c1=O (stereo not drawn)	bCat KO growth 4.0, PTEN del growth 3.0, H69AR inhibit 4.2
CCOC(=O)c1ccccc1NC(=O)COC	none
C=CCNC(=O)CCCc1ccccc1	H69AR inhibit 1.4
C=CCn1c(SCC(=O)N2CC(=O)Nc3ccccc32)nc2scc(-c3ccccc3)c2c1=O	H69AR inhibit 26
Cc1ccc(S(=O)(=O)CCC(=O)OCc2ccc(Cl)cc2)cc1	none (no result: Fibroblast inh, HUVEC prolif 384, H69AR inhibit)
CC(=O)c1c(C)[nH]c(C(=O)OCCCCN2C(=O)c3ccccc3C2=O)c1C	none
COc1ccc2nc(/N=C/c3c(C)[nH]n(-c4ccc(C)cc4C)c3=O)sc2c1	none (no result: Fibroblast inh, HUVEC prolif 384, H69AR inhibit)
Cc1cc(NC(=O)CN2CC(C)OC(C)C2)n(-c2nc3ccccc3s2)n1 (stereo not drawn)	none
O=C(COc1ccc(Cl)cc1Cl)NN=C1CCCCC1	none (no result: Fibroblast inh, HUVEC prolif 384, H69AR inhibit)
